Assay outcomes deposited in PubChem BioAssay by several laboratories.
Rows were chosen to be rich in hits. Some 2.9% of all compounds tested hit in one or more screens of this group.
VIM-2 inh: blocks Pseudomonas aeruginosa VIM-2 metallo-beta-lactamase; purified VIM-2, nitrocefin hydrolysis, epi-absorbance fluorescence; inhibition, % at 5.6 µM; 290,000 compounds, 0.89% hits; AID 1527;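 active means inhibition above the mean of all tested compounds plus 3 SD, cutoff set per screening run, cut at about 7.5% in these data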;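 further: red hydrolysis product quenches plate fluorescence so inhibitors raise well fluorescence; 0% = enzyme with DMSO and 100% = DMSO without enzyme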
NALP1 yeast inh: inhibitors of NALP1 inflammasome in yeast. S. cerevisiae NALP1/ASC/caspase-1 growth, X-gal OD620, 72 h. inhibition, % at 10 µM. 280,000 compounds, 0.61% hits; in the data active means inhibition mostly above about 24%, no sharp cut-off; inactive means mostly below about 32%
DNA FID counter: fluorescent intercalator displacement, NS3 helicase counter-screen; inhibition, % at 7.9 µM; DNA fluorescent intercalator displacement, fluorescence; 290,000 compounds, 0.17% hits; in the data active means inhibition above about 37%;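 further: 0% = vehicle and 100% = reference compound; higher means more ethidium bromide displaced from hairpin DNA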
IMP-1 inh-1: inhibitors of Pseudomonas aeruginosa IMP-1 metallo-beta-lactamase | purified IMP-1, nitrocefin hydrolysis, epi-absorbance fluorescence | inhibition, % at 5.6 µM | 290,000 compounds, 0.45% hits;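 active means inhibition above the mean plus 3 SD of all compounds in the same screening run, cut at about 4.5% in these data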;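 further: 0% = IMP-1 with DMSO and 100% = DMSO wells lacking enzyme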
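assay system = purified recombinant IMP-1 metallo-beta-lactamase enzyme | schedule = 15 min preincubation plus 25 min reaction at 25 °C | signal = Epi-absorbance fluorescence, 480 nm excitation, 530 nm emission | read-out basis = percent inhibition from optical density relative to buffer-blank wells | controls = IMP-1 with DMSO as 0%, enzyme-free DMSO as 100%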
SUMO Mot1 rescue: blocks SUMOylation pathway, rescuing yeast Mot1-301 growth. 320,000 compounds, 1% hits. growth rescue, % at 18.8 µM. AID 2716. S. cerevisiae Mot1-301 growth rescue, ATP luminescence, 38.5C; percent above DMSO median, 100 means doubled;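 active means every valid replicate shows activation above 250% relative to neutral control wells; inactive means the rest, any valid replicate at or below 250%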;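 further: OY570 slx delta 5 strain wells were the positive control but not used for scaling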
UBC9 SUMO inh: blocks human SUMOylation mediated by UBC9; AID 2006; inhibition, % at 35 µM; HTRF SUMOylation assay, SAE1/SAE2 + UBC9, in vitro; 290,000 compounds, 0.36% hits; in the data active means inhibition above about 50%, passing the limit was not always enough
Target sequence (P63279 whole entry, looked up): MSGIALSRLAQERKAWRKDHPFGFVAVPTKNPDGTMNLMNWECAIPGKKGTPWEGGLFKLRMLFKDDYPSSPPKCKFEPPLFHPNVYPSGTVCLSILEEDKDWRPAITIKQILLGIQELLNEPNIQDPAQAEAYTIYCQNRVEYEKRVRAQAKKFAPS
IMP-1 inh-2: selectivity counter-screen for VIM-2 inhibitors: IMP-1 metallo-beta-lactamase inhibitors | 1,300 tested, under 10 active | inhibition, % at 5.6 µM | shares compounds with VIM-2 inh | purified IMP-1, nitrocefin hydrolysis, epi-absorbance fluorescence; call rule not given here;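 further: 0% = enzyme with vehicle and 100% = vehicle without enzyme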
VIM-2 FRET ctr: inhibits VIM-2 in FRET assay to exclude epi-absorbance artifacts; shares compounds with VIM-2 inh; purified VIM-2, CCF2 FRET substrate hydrolysis; inhibition, % at 5.6 µM; 1,300 compounds, 23% hits; AID 1857;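 active means inhibition above the mean of all tested compounds plus 3 SD, cut at about 19% in these data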;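 further: 0% = VIM-2 plus DMSO and 100% = no enzyme wells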
TEM-1 counter: selectivity counter-screen for VIM-2 inhibitors: E. coli TEM-1 inhibitors. Purified TEM-1, nitrocefin hydrolysis, epi-absorbance fluorescence. 1,300 compounds, 3% hits. shares compounds with VIM-2 inh. inhibition, % at 5.6 µM. AID 1866;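 active means inhibition above that campaign's mean inhibition plus 3 SD, cut at about 0.46% in these data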;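 further: 0% = TEM-1 with DMSO and 100% = TEM-1 with 100 µM potassium clavulanate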
Target sequence (P62593 whole entry, looked up): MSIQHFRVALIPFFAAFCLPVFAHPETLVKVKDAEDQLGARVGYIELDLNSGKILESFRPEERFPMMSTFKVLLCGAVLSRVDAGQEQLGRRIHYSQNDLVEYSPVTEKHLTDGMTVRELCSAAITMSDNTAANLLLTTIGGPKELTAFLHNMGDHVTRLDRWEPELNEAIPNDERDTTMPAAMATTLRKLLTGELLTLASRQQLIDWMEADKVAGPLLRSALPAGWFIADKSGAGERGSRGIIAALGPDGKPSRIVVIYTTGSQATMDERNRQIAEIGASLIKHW
VIM-2 inh conf: confirmation of P. aeruginosa VIM-2 metallo-beta-lactamase inhibitors. 1,300 compounds, 96% hits. inhibition, % at 5.6 µM. purified VIM-2, nitrocefin hydrolysis, epi-absorbance. shares compounds with VIM-2 inh;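 active means inhibition of the VIM-2 beta-lactamase enzyme above about 11% from the earlier first-round screen, limit read from the data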;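 further: 0% = VIM-2 with DMSO and 100% = buffer wells without enzyme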
Starred values were filed as active, the others as inactive; i = inactive; . = not tested or not shown.

SMILES	VIM-2 inh	NALP1 yeast inh	DNA FID counter	IMP-1 inh-1	SUMO Mot1 rescue	UBC9 SUMO inh	IMP-1 inh-2	VIM-2 FRET ctr	TEM-1 counter	VIM-2 inh conf
O=C1C(=O)N(c2nccs2)C(c2ccccc2F)/C1=C(\O)c1ccc2c(c1)OCCO2 (centres undefined)	21*	17	-46	1	-5	5	-3	33*	-5	22*
COc1ccc(OC)c(C2=Nn3c(nnc3-c3cc(OC)c(OC)c(OC)c3)SC2)c1	13*	-4	-33	-4	-9	-11	-3	3	-6	26*
CC(=O)C[C@H](O)CC(=O)[C@H]1OC(=O)CCCCCCCCc2ccccc21	.	.	.	.	9	.	.	.	.	.
O=C(CSC1=NS(=O)(=O)c2ccccc2N1)NCCc1ccccc1	.	.	.	.	-4	.	.	.	.	.
COc1ccccc1C(=O)Nc1ccnn1C1CCN(Cc2cnn(C)c2C)CC1	57*	16	-2	0	78	18	-4	1	-6	0
COc1ccc(C(=O)Nc2ccc(N3CCN(C)CC3)cc2)cc1	15*	14	9	-6	-6	-1	-2	2	-2	26*
O=C(COC(=O)CCc1ccc(S(=O)(=O)N2CCOCC2)cc1)NC(=O)NC1CCCCC1	-2	-2	-30	-2	10	-4	.	.	.	.
COc1ccc(-c2cc(C(F)(F)F)n3nc(C(=O)NCCCn4ccnc4)cc3n2)cc1	29*	5	4	-3	1	33	-2	-13	-6	48*
CCOC(=O)c1ccccc1NC(=O)c1c(O)c2ccccc2n(CC)c1=O	0	21	-1	-8	-6	8	.	.	.	.
Cc1nc2ccccc2c2oc(C(=O)NCCCN3CC(C)CC(C)C3)cc12 (centres undefined)	15*	16	18	-2	34	12	-2	1	-6	24*
CCCNC(=O)COc1ccc(-c2nn(C)c(=O)c3ccccc23)cc1	13*	8	-32	-1	110	18	-2	-1	-3	20*
CN(C)CCCN1C(=O)c2cccc3c(Br)ccc(c23)C1=O	12*	11	13	-1	93	16	-2	0	-6	18*
CCCCn1c(-c2ccoc2C)n[nH]c1=S	16*	-3	-15	-4	124	1	-2	45*	-2	30*
CC1CC(C)CN(c2cc3c(cc2[N+](=O)[O-])C(=O)N(c2ccccc2)C3=O)C1 (centres undefined)	0	36	-5	1	-18	7	.	.	.	.
Cc1cc(-c2ccco2)n2c(nc3ccccc32)c1C#N	18*	6	-5	-2	7	13	-3	32*	-4	43*
O=c1[nH]c2c(s1)C(c1cccnc1)C1C3CCC(C3)C1S2 (centres undefined)	84*	.	-9	4	-16	-18	-4	89*	-10	83*
COc1ccccc1/C=C/c1nc(S(=O)(=O)c2ccccc2)c(NCCN(C)C)o1	1	11	18	1	-18	4	.	.	.	.
CC1CCCN(CCCNC(=O)c2cc3c(Cl)nc4ccccc4c3s2)C1 (centres undefined)	19*	6	35	-2	i	7	-3	1	-5	31*
COc1ccccc1OCCSc1nc2ccccc2n1CC(O)CO (centres undefined)	-1	37	-19	-2	3	17	.	.	.	.
COc1cccc(/C=N/Nc2nn3cnnc3c3ccccc23)c1O	0	-37	-7	-3	.	29	.	.	.	.
CCN(CC)CCNC(=O)c1cn(CC)c2cc(N3CCN(C(=O)c4ccco4)CC3)c(F)cc2c1=O	4	2	2	-4	5	21	.	.	.	.
C[C@@H]1O[C@@H](OCCC(=O)O)[C@H](O)C[C@H]1O	.	.	.	.	14	.	.	.	.	.
CCN1CCN(C(=O)CCNC(=O)Cn2ccc3ccccc3c2=O)CC1	-7	2	0	-2	16	11	.	.	.	.
COc1ccccc1CC(=O)N1CCCC1	-4	7	-4	-1	11	10	.	.	.	.
CCN1CCN(c2ccc(NC(=O)c3ccc(Cl)c(N4CCCC4=O)c3)cc2)CC1	26*	14	2	-4	-9	19	-2	-1	-5	42*
SMILES	VIM-2 inh	NALP1 yeast inh	DNA FID counter	IMP-1 inh-1	SUMO Mot1 rescue	UBC9 SUMO inh	IMP-1 inh-2	VIM-2 FRET ctr	TEM-1 counter	VIM-2 inh conf
O=C(NCc1ccco1)c1cccn2c(=O)c3sccc3nc12	19*	.	-8	-2	4	.	-2	-3	-8	34*
CCn1nnc2cc(C(=O)O)ccc21	-2	0	0	-1	-27	21	.	.	.	.
CCCCn1c(-c2ccco2)n[nH]c1=S	42*	13	-5	-4	.	16	-3	72*	-7	53*
CCC(=O)N/N=C/c1ccc(-c2ccc([N+](=O)[O-])cc2)o1	1	14	-2	-1	27	29	.	.	.	.
CCOc1ccc2nc(SCC(=O)c3ccc(O)cc3O)sc2c1	-1	22	6	0	1	6	.	.	.	.
CCn1cc(C(=O)Nc2sc(C)c(C)c2C(=O)OC)cn1	1	25	-9	-6	0	6	.	.	.	.
O=C(CCc1nnc(C2CCCCC2)o1)N1CCN(Cc2ccccc2)CC1	-1	-7	-24	-1	-8	4	.	.	.	.
O=C1N=c2ccccc2=C1c1sc(NS(=O)(=O)Cc2ccccc2)nc1O	-4	.	-18	-2	-8	4	.	.	.	.
C#CCOCCOCCOCCNc1nc(N2CCN(C(=O)[C@H]([C@@H](C)CC)n3cc([C@@H](N)CC(C)C)nn3)CC2)nc(N2CCN(C(=O)[C@H](Cc3ccc(O)cc3)n3cc([C@@H](N)C(C)CC)nn3)CC2)n1 (some centres undefined)	-3	7	35	-2	-13	-10	.	.	.	.
COc1ccc(-c2cc(C(F)(F)F)nc(N3CCN(C)CC3)n2)cc1	17*	23	20	-4	-3	-6	-2	36*	-7	25*
CCCOc1ccc(C(=O)Nc2ccc(S(=O)(=O)Nc3onc(C)c3C)cc2)cc1	-3	-12	-32	-3	-1	-2	.	.	.	.
CC(=O)Nc1ccc(OCCCNC(=O)c2c(-c3ccccc3)noc2C)cc1	-1	-6	-14	-3	8	6	.	.	.	.
